Laboratory results reported in ChEMBL document CHEMBL4334552, “Discovery of BMS-986260, a Potent, Selective, and Orally Bioavailable TGFβR1 Inhibitor as an Immuno-oncology Agent” (ACS Med Chem Lett, 2020).
In brackets after ≈: the same amount, converted by molar mass. Activity calls are given as the source filed them. No cut-off for these calls is given here.

Assays:
[1] = Half life in human liver microsomes in presence of NADPH; format: ADME, Microsome
[2] = target: Cytochrome P450 2C19 (Homo sapiens, UniProt P33261); assay: Induction of recombinant CYP2C19 (unknown origin) up to 24 microM; format: ADME; conditions: recombinant enzyme
[3] = target: T1, Cytochrome P450 1A2 (Homo sapiens, UniProt P05177); assay: Inhibition of recombinant CYP1A2 (unknown origin); format: ADME
T1 sequence (P05177 whole entry): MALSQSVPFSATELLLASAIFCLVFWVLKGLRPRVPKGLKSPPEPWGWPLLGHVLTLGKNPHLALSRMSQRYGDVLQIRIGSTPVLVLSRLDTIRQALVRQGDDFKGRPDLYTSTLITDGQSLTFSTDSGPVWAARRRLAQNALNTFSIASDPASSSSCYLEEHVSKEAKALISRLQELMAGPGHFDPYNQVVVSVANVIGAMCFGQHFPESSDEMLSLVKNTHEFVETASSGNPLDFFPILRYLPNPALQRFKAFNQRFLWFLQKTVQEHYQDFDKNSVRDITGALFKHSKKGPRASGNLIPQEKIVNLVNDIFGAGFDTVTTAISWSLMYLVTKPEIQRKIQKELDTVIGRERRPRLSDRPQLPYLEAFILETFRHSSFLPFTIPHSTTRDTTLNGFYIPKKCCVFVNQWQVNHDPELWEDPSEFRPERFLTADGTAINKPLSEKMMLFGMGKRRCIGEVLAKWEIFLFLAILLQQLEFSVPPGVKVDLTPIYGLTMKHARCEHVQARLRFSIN

[4] = Oral bioavailability in Balb/C mouse at 10 mg/kg; format: ADME, organism-based; conditions: in vivo
Outline: (§1)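 Male Balb/C mice (n = 3) dosed iv at 5 mg/kg and po at 10 mg/kg. Vehicle was 70% 25 mM acetate buffer pH 4.0, 5% ethanol and 25% PEG 400.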

[5] = system: MC-38; assay: Antitumour activity against mouse MC38 cells allografted in C57Bl/6 mouse assessed as reduction in tumour growth at 3.75 mg/kg, po dosed every 3 days on and 4 days off treatment regime and cotreated with anti-PD1 at 10 mg/kg, ip every 4 days for 3 doses measured for ten doubling times after cessation of treatment by digital caliper analysis; format: functional, organism-based
Outline: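 MC38 cells (0.1 mL at 1 × 10^7 cells/mL) were implanted subcutaneously in the right flank of C57/BL6 mice. Randomization was at about 100 mm3, typically day 5. Oral dosing ran 3 days on, 4 days off, over 28 days. Anti-PD-1 was given at 10 mg/kg IP every 4 days for three doses, with isotype MOPC-21 IgG1 as control on the same schedule.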

[6] = Cmax in Sprague Dawley rat at 10 mg/kg, po; format: ADME, organism-based; design: dose 10 mg/kg, route oral; conditions: in vivo
Outline: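 Male Sprague–Dawley rats, n = 3, given 5 mg/kg iv or 10 mg/kg po as a PEG400 solution.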

[7] = Half life in human hepatocytes; format: ADME, cell-based, Hepatocyte
[8] = system: MC-38; assay: Antitumour activity against mouse MC38 cells allografted in C57Bl/6 mouse assessed as tumour growth upto 15 mg/kg, po qd for 28 days by digital caliper analysis; format: functional, organism-based
Outline: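 C57/BL6 mice bearing subcutaneous right-flank MC38 tumors (0.1 mL of 1 × 10^7 cells/mL) were randomized at about 100 mm3. Monotherapy was given orally once daily for 28 days at up to 15 mg/kg.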

[9] = target: Cytochrome P450 2C9 (Homo sapiens, UniProt P11712); assay: Induction of recombinant CYP2C9 (unknown origin) up to 24 microM; format: ADME; conditions: recombinant enzyme
[10] = Protein binding in dog serum assessed as unbound fraction; format: ADME, cell-free, Canis lupus familiaris
[11] = Metabolic stability of compound in rat liver microsomes assessed as compound remaining after 10 mins; format: ADME, Microsome; conditions: read-out: Stability
[12] = Total AUC in Beagle dog at 1 mg/kg, iv; format: ADME, organism-based, Canis lupus familiaris; design: dose 1 mg/kg, time AUCmax, route intravenous; conditions: in vivo
Outline: (§2)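 Male Beagle dogs (n = 2) were pretreated with pentagastrin and dosed iv at 1 mg/kg and po at 5 mg/kg. The oral vehicle was 5% ethanol, 45% PEG400 and 50% 25 mM acetate buffer pH 4.0. The iv vehicle was 5:45:50 EtOH/PEG400/saline at 1 mL/kg.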

[13] = target: TGF-beta receptor type-1 (Homo sapiens, UniProt P36897, T204D); assay: Inhibition of His-tagged TGFBR1 kinase domain T204D mutant (unknown origin) incubated for 1 hr by HTRF analysis
[14] = Cardiovascular toxicity in rat assessed as aortic pathology at 1 mg/kg, po for 10 days; format: organism-based; conditions: in vivo, 240 h
Outline: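 Exploratory toxicology studies of 10 days with daily oral dosing in rats and dogs. Cardiovascular findings, including valvulopathy and aortic pathology, were assessed.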

[15] = Half life in rat hepatocytes; format: ADME, cell-based, Hepatocyte
[16] = Oral bioavailability in Beagle dog at 5 mg/kg; format: ADME, organism-based, Canis lupus familiaris; conditions: in vivo; outline: as §2
[17] = system: Mus musculus; assay: Antitumor activity in compound-mediated tumor cured C57Bl/6 mouse allografted with mouse MC38 cells assessed as tumor growth following rechallenge with newly implanted mouse LL2 cells treated at 3.75 to 15 mg/kg, po qd for 28 days and cotreated with anti-PD1 at 10 mg/kg, ip every 4 days for 3 doses prior to LL2 cells rechallenge by digital caliper analysis; format: functional, organism-based
Outline: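 Mice cured by oral dosing plus anti-PD-1 (10 mg/kg IP, every 4 days, three doses) were re-implanted with MC38 or LL2 cells. Tumor growth was compared with naive mice.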

[18] = Half life in mouse liver microsomes in presence of NADPH; format: ADME, Microsome
[19] = Volume of distribution at steady state in Beagle dog at 1 mg/kg, iv; format: ADME, organism-based, Canis lupus familiaris; conditions: in vivo, read-out: Vdss; outline: as §2
[20] = Aqueous solubility of the compound at pH 6.5; format: physicochemical; conditions: aqueous solution, read-out: solubility
[21] = Clearance in Balb/C mouse at 5 mg/kg, iv; format: ADME, organism-based; conditions: in vivo
Outline: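 Male Balb/C mice, n = 3, dosed at 5 mg/kg iv or 10 mg/kg po. The vehicle was 70% 25 mM acetate buffer pH 4.0, 5% ethanol and 25% PEG 400.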

[22] = system: MC-38; assay: Antitumour activity against mouse MC38 cells allografted in C57Bl/6 mouse assessed as reduction in tumour growth at 3.75 to 15 mg/kg, po qd for 28 days cotreated with anti-PD1 at 10 mg/kg, ip every 4 days for 3 doses measured for ten doubling times after cessation of treatment by digital caliper analysis; format: functional, organism-based
Outline: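 C57/BL6 mice received 0.1 mL of MC38 cells (1 × 10^7 cells/mL) subcutaneously in the right flank. Mice were randomized at about 100 mm3, typically day 5. Oral dosing was once daily for 28 days at 3.75, 7.5 or 15 mg/kg. Anti-PD-1 was given at 10 mg/kg IP every 4 days for three doses. Isotype IgG1 MOPC-21 served as control on the same schedule.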

[23] = target: Cytochrome P450 2D6 (Homo sapiens, UniProt P10635); assay: Inhibition of recombinant CYP2D6 (unknown origin); format: ADME
[24] = target: Voltage-gated inwardly rectifying potassium channel KCNH2 (Homo sapiens, UniProt Q12809); assay: Inhibition of human ERG by electrophysiology analysis
[25] = Half life in rat liver microsomes in presence of UGT/UDPGA; format: ADME, Microsome
[26] = MRT in Balb/C mouse at 5 mg/kg, iv; format: ADME, organism-based; conditions: in vivo; outline: as §1
[27] = Half life in rat liver microsomes in presence of NADPH; format: ADME, Microsome

Sequence of Cytochrome P450 2C19 (P33261 whole entry): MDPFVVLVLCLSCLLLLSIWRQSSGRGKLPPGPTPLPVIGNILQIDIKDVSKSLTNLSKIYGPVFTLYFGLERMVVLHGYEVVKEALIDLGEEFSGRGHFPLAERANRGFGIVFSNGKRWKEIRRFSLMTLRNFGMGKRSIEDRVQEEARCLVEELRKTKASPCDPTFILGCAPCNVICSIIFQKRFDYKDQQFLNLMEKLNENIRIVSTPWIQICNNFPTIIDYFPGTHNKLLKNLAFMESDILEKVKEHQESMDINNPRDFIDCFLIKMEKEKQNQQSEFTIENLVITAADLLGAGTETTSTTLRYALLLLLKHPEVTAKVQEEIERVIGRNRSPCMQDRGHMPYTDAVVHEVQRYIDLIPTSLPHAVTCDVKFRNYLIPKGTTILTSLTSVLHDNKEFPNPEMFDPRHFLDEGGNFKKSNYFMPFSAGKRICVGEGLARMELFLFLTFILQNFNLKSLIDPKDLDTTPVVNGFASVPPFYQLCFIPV
Sequence of Voltage-gated inwardly rectifying potassium channel KCNH2 (Q12809 whole entry): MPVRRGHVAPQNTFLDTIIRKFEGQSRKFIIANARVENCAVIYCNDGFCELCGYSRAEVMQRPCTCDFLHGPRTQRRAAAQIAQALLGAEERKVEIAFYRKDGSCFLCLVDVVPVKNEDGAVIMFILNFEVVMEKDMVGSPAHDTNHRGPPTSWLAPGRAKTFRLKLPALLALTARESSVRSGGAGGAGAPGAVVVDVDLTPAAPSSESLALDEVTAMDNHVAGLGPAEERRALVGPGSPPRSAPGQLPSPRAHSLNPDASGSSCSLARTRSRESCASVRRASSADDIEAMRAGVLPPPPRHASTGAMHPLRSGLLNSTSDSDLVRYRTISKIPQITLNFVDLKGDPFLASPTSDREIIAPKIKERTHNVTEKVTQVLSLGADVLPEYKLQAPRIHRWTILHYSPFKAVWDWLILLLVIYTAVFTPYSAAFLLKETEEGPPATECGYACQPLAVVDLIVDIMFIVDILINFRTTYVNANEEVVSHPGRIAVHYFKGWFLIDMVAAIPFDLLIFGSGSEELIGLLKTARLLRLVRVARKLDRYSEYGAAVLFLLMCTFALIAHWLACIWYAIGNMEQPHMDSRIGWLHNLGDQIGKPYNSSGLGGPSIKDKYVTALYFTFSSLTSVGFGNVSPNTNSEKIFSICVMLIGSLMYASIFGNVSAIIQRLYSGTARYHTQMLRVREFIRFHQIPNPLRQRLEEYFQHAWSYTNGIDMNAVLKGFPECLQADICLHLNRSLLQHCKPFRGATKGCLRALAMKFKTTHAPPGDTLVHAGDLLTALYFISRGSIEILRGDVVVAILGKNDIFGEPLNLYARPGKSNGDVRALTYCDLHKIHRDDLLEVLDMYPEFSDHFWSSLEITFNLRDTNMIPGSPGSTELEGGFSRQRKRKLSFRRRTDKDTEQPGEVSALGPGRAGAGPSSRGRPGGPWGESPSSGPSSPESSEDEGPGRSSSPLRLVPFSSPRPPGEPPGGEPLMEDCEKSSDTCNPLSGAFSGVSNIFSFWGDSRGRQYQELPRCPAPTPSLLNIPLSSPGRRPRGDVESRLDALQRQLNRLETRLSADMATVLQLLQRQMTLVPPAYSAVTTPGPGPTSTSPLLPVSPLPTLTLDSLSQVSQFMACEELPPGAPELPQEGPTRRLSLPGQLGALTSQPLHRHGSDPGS
Sequence of TGF-beta receptor type-1 (P36897 34-503 T204D limits assumed): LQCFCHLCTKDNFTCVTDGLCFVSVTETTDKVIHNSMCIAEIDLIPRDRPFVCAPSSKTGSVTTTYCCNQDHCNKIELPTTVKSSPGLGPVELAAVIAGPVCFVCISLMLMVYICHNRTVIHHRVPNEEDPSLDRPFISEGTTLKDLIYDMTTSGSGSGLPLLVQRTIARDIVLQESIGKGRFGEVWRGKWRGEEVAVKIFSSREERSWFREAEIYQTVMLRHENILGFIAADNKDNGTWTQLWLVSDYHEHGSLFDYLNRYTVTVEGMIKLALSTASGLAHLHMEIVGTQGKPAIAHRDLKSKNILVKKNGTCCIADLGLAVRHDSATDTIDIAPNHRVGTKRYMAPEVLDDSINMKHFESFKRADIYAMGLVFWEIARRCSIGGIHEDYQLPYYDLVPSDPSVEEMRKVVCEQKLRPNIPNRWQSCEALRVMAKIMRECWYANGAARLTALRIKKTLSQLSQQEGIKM
Sequence of Cytochrome P450 2C9 (P11712 whole entry): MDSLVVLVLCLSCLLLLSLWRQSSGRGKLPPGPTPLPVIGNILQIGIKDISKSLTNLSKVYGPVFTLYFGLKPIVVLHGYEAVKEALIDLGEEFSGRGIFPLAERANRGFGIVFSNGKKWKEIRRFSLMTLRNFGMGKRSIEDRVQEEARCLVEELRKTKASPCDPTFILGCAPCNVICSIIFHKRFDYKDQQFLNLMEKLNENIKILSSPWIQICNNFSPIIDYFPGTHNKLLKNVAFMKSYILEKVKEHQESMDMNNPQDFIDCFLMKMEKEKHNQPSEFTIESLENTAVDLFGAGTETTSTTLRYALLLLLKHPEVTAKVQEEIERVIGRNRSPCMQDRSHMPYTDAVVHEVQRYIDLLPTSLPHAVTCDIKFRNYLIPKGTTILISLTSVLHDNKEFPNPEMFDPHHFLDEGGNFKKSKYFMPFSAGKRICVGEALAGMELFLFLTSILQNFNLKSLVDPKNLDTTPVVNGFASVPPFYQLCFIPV
Sequence of Cytochrome P450 2D6 (P10635 whole entry): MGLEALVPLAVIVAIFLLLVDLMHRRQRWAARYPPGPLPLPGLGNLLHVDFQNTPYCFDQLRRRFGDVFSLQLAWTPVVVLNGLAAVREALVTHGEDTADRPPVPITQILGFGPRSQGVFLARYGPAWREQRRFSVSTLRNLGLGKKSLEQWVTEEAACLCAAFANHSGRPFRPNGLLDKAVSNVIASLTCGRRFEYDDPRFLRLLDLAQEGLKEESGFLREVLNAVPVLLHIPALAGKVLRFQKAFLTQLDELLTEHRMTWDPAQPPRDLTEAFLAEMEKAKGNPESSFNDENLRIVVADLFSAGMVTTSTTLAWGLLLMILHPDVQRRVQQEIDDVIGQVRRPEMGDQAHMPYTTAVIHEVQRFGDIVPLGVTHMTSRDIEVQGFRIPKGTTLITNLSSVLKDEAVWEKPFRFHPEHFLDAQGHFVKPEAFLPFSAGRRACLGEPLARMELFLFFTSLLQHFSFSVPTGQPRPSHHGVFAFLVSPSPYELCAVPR

With `N#Cc1cnc2ccc(-c3c(-c4ccc(F)c(Cl)c4)ncn3CCO)nn12` the half-life [1] was 23 min, the Activity [2] was “Not Active” and the IC50 [3] was > 20 µM. For the same compound, the bioavailability [4] was > 100%, the inhibition [5] was “Active” and the Cmax [6] was 12.7 µM. The half-life [7] was 54 min, the inhibition [8] was “inactive” and the Activity [9] was “Not Active”. The fraction unbound [10] was 0.13, the remaining at 10 min [11] was 91% and the AUC [12] was 7 µM·h. For the same compound, the IC50 [13] was 0.0016 µM, the Activity [14] was “Toxic” and the half-life [15] was 320 min. The bioavailability [16] was 93%, the Activity [17] was “inactive” and the half-life [18] was 28 min. The Vd [19] was 1.1 L/kg, the solubility [20] was 47 µg/mL (≈ 123 µM) and the clearance [21] was 8.3 mL/min/kg. The inhibition [22] was “Active”, the IC50 [23] was > 20 µM and the IC50 [24] was > 10 µM. For the same compound, the half-life [25] was > 120 min, the MRT [26] was 540 min and the half-life [27] was 50 min.
